Results as given in ChEMBL document CHEMBL1151962, “Identification of N,1,4,4-tetramethyl-8-{[4-(4-methylpiperazin-1-yl)phenyl]amino}-4,5-dihydro-1H-pyrazolo[4,3-h]quinazoline-3-carboxamide (PHA-848125), a potent, orally available cyclin dependent kinase inhibitor” (J Med Chem, 2009).
≈ marks a conversion by molar mass, not a printed value. Calls of active or inactive are those of the source. The calls are words filed in the database; no cut-off is given here.

Legend:
[1] = target: T1, Cyclin-dependent kinase 2 (Homo sapiens, UniProt P24941); assay: Inhibition of CDK2 in human A2780 cells assessed as reduction of hyperphosphorylated form of retinoblastoma protein at 1 uM relative to control; type: cell-based
Outline: (§1)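 A2780 human ovarian carcinoma cells (ECACC) were seeded at 25 000 cells/cm2 in RPMI 1640 pH 7.4 with 10% FBS and 2 mM L-glutamine, at 37 °C in 5% CO2. They were exposed 24 h later to 1 or 3 µM. Floating and adherent cells were harvested with trypsin/EDTA. Extracts were immunoblotted for hyper- and hypophosphorylated pRb and compared with untreated cells.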

[2] = target: T1, Cyclin-dependent kinase 2; assay: Inhibition of CDK2 in human A2780 cells assessed as reduction of hyperphosphorylated form of retinoblastoma protein at 3 uM relative to control; type: cell-based; outline: as §1
[3] = target: T1, Cyclin-dependent kinase 2; assay: Inhibition of CDK2 in human A2780 cells assessed as accumulation of hypophosphorylated form of retinoblastoma protein at 1 uM relative to control; type: cell-based; outline: as §1
[4] = target: T1, Cyclin-dependent kinase 2; assay: Inhibition of CDK2 in human A2780 cells assessed as accumulation of hypophosphorylated form of retinoblastoma protein at 3 uM relative to control; type: cell-based; outline: as §1
[5] = Solubility in 5% dextrose; type: physicochemical
Cytochrome P450 3A4 = Cytochrome P450 3A4 (Homo sapiens, UniProt P08684); assay: Inhibition of human CYP3A4 assessed as compound remaining by LC/MS/MS analysis; type: ADME; set-up: concentration or dose not given beside the values
[6] = Half life in fasted nu/nu mouse at 10 mg/kg, iv by LC/MS/MS analysis; type: ADME, organism-based; set-up: dose 10 mg/kg, route intravenous; conditions: in vivo
Outline: (§2)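 Overnight-fasted male Nu/Nu mice received a single 10 mg/kg dose iv or orally, in 5% dextrose vehicle, given as the hydrochloride salt. Three mice per route. Saphenous vein blood was drawn predose and at 0.083 (iv) or 0.25 (po), 0.5, 1, 6 and 24 h. Samples were spun at 10000g for 3 min at 4 °C, and plasma was stored at -80 °C until analysis.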

[7] = Clearance in fasted nu/nu mouse at 10 mg/kg, iv by LC/MS/MS analysis; type: ADME, organism-based; set-up: dose 10 mg/kg, route intravenous; conditions: in vivo; outline: as §2
[8] = Volume of distribution at steady state in fasted nu/nu mouse at 10 mg/kg, iv by LC/MS/MS analysis; type: ADME, organism-based; set-up: dose 10 mg/kg, route intravenous; conditions: in vivo, read-out: Vdss; outline: as §2
[9] = Half life in fasted nu/nu mouse at 10 mg/kg, po by LC/MS/MS analysis; type: ADME, organism-based; set-up: dose 10 mg/kg, route oral; conditions: in vivo; outline: as §2
[10] = AUC in fasted nu/nu mouse at 10 mg/kg, po LC/MS/MS analysis; type: ADME, organism-based; set-up: dose 10 mg/kg, route oral; conditions: plasma; outline: as §2
[11] = Oral bioavailability in fasted nu/nu mouse at 10 mg/kg by LC/MS/MS analysis; type: ADME, organism-based; conditions: in vivo; outline: as §2
Mus musculus = assay: Hepatic blood flow in fasted nu/nu mouse at 10 mg/kg, iv by LC/MS/MS analysis; type: ADME, organism-based, Liver; set-up: dose 10 mg/kg, route intravenous; conditions: in vivo
[12] = Cmax in fasted nu/nu mouse at 10 mg/kg, po by LC/MS/MS analysis; type: ADME, organism-based; set-up: dose 10 mg/kg, route oral; conditions: in vivo; outline: as §2
[13] = Solubility at pH 7; type: physicochemical; conditions: buffer
[14] = target: Cyclin-dependent kinase 1/cyclin B1 (Homo sapiens, UniProt P06493); assay: Inhibition of CDK1/Cyclin B
Outline: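 Biochemical kinase-panel assay against the CDK1/cyclin B complex; IC50 in μM, reported as the mean of two or more experiments.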

A2780 [15] = assay: Effect on cell cycle progression in human A2780 cells assessed as increase in accumulation at […] phase at 1 uM after 24 hrs by flow cytometry; type: functional
Outline: (§3)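 A2780 cells (ECACC) were seeded at 25 000 cells/cm² in RPMI 1640 pH 7.4 with 10% FBS, 2 mM L-glutamine and penicillin-streptomycin, at 37 °C and 5% CO2. After 24 h, cells were exposed to 1 μM compound for 24 h. Floating and trypsin/EDTA-detached cells were pooled and PBS-washed. Samples were split for flow cytometry and BrdU incorporation. Results are expressed versus untreated control cells.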

A2780 [16] = assay: Effect on cell cycle progression in human A2780 cells assessed as decrease in accumulation at S phase at 1 uM after 24 hrs by flow cytometry; type: functional; set-up: scale not given: the % may be the effect or the level left; outline: as §3
A2780 [17] = assay: Effect on cell cycle progression in human A2780 cells assessed as decrease in accumulation at G2/M phase at 1 uM after 24 hrs by flow cytometry; type: functional; set-up: scale not given: the % may be the effect or the level left; outline: as §3
A2780 [18] = assay: Inhibition of DNA synthesis in human A2780 cells assessed as decrease in […] incorporation at 1 uM after 24 hrs by flow cytometry; type: functional; set-up: scale not given: the % may be the effect or the level left; outline: as §3
A2780 [19] = assay: Antitumor activity against human A2780 cells xenografted in nude mouse assessed as tumor growth inhibition at 20 mg/kg, po BID for 10 consecutive days; type: functional; set-up: scale not given: the % may be the effect or the level left
Outline: (§4)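 A2780 human ovarian xenografts were grown in nude mice. Compound was given orally at 20, 30 or 40 mg/kg twice daily for 10 consecutive days. The read-out was tumor growth inhibition.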

A2780 [20] = assay: Antitumor activity against human A2780 cells xenografted in nude mouse assessed as tumor growth inhibition at 30 mg/kg, po BID for 10 consecutive days; type: functional; set-up: scale not given: the % may be the effect or the level left; outline: as §4
A2780 [21] = assay: Antitumor activity against human A2780 cells xenografted in nude mouse assessed as tumor growth inhibition at 40 mg/kg, po BID for 10 consecutive days; type: functional; set-up: scale not given: the % may be the effect or the level left; outline: as §4
[22] = Inhibition of PDGFR
[23] = target: Mast/stem cell growth factor receptor Kit (Homo sapiens, UniProt P10721); assay: Inhibition of C-KIT
[24] = target: Vascular endothelial growth factor receptor 3 (Homo sapiens, UniProt P35916); assay: Inhibition of VEGFR3
[25] = target: Serine/threonine-protein kinase Nek6 (Homo sapiens, UniProt Q9HC98); assay: Inhibition of NEK6
[26] = Inhibition of NIM
[27] = target: Fibroblast growth factor receptor 1 (Homo sapiens, UniProt P11362); assay: Inhibition of FGFR1
[28] = target: Proto-oncogene tyrosine-protein kinase receptor Ret (Homo sapiens, UniProt P07949); assay: Inhibition of RET
[29] = Inhibition of SULU1
Aurora kinase B = Aurora kinase B (Homo sapiens, UniProt Q96GD4); assay: Inhibition of Aurora B
[30] = target: RAC-alpha serine/threonine-protein kinase (Homo sapiens, UniProt P31749); assay: Inhibition of AKT1
[31] = target: Cell division cycle 7-related protein kinase (Homo sapiens, UniProt O00311); assay: Inhibition of CDC7
[32] = target: Serine/threonine-protein kinase Chk1 (Homo sapiens, UniProt O14757); assay: Inhibition of CHK1
[33] = Inhibition of CK2
[34] = target: Mitogen-activated protein kinase 1 (Homo sapiens, UniProt P28482); assay: Inhibition of ERK2
[35] = target: Glycogen synthase kinase-3 beta (Homo sapiens, UniProt P49841); assay: Inhibition of GSK3-beta
[36] = target: Insulin-like growth factor 1 receptor (Homo sapiens, UniProt P08069); assay: Inhibition of IGF1R
[37] = target: Inhibitor of nuclear factor kappa-B kinase subunit epsilon (Homo sapiens, UniProt Q14164); assay: Inhibition of IKKi
[38] = target: Inhibitor of nuclear factor kappa-B kinase subunit beta (Homo sapiens, UniProt O14920); assay: Inhibition of IKK2
Insulin receptor = Insulin receptor (Homo sapiens, UniProt P06213); assay: Inhibition of IR
[39] = target: Tyrosine-protein kinase Lyn (Homo sapiens, UniProt P07948); assay: Inhibition of LYN
[40] = target: MAP kinase-activated protein kinase 2 (Homo sapiens, UniProt P49137); assay: Inhibition of MAPKAPK2
[41] = target: Serine/threonine-protein kinase PAK 4 (Homo sapiens, UniProt O96013); assay: Inhibition of PAK4
[42] = target: 3-phosphoinositide-dependent protein kinase 1 (Homo sapiens, UniProt O15530); assay: Inhibition of PDK1
[43] = target: cAMP-dependent protein kinase catalytic subunit alpha (Homo sapiens, UniProt P17612); assay: Inhibition of PKAalpha
[44] = target: Protein kinase C beta type (Homo sapiens, UniProt P05771); assay: Inhibition of PKCbeta
[45] = target: Serine/threonine-protein kinase PLK1 (Homo sapiens, UniProt P53350); assay: Inhibition of PLK1
[46] = target: Mitogen-activated protein kinase 14 (Homo sapiens, UniProt Q16539); assay: Inhibition of P38alpha
[47] = target: Mitogen-activated protein kinase 11 (Homo sapiens, UniProt Q15759); assay: Inhibition of P38beta
[48] = target: STE20-like serine/threonine-protein kinase (Homo sapiens, UniProt Q9H2G2); assay: Inhibition of STLK2
[49] = target: Vascular endothelial growth factor receptor 2 (Homo sapiens, UniProt P35968); assay: Inhibition of VEGFR2
[50] = target: Tyrosine-protein kinase ZAP-70 (Homo sapiens, UniProt P43403); assay: Inhibition of ZAP-70
Aurora kinase A = target: T2, Aurora kinase A (Homo sapiens, UniProt O14965); assay: Inhibition of Aurora A
T2 sequence (O14965 whole entry): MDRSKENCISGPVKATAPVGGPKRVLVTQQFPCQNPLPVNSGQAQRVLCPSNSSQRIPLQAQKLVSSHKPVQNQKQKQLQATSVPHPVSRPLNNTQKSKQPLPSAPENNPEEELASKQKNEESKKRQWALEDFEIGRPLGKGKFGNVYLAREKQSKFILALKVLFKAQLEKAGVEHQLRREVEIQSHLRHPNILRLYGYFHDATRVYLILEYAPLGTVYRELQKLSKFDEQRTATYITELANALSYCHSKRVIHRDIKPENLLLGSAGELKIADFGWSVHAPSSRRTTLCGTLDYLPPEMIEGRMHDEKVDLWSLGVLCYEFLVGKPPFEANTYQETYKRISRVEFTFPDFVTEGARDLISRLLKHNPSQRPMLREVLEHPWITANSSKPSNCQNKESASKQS

A2780 [51] = assay: Antiproliferative activity against human A2780 cells after 72 hrs by cell Titer_Glo assay; type: functional, cell-based; conditions: A2780, 72 h
Outline: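 A2780 cells were seeded at 10000–30000 cells/cm² in medium with 10% FCS. After 24 h they were treated with serial dilutions of compound, in two replicates. Cell amount was read by Cell Titer Glo 72 h after treatment. IC50 came from sigmoidal fitting.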

Sequence of Insulin receptor (P06213 28-758 limits assumed): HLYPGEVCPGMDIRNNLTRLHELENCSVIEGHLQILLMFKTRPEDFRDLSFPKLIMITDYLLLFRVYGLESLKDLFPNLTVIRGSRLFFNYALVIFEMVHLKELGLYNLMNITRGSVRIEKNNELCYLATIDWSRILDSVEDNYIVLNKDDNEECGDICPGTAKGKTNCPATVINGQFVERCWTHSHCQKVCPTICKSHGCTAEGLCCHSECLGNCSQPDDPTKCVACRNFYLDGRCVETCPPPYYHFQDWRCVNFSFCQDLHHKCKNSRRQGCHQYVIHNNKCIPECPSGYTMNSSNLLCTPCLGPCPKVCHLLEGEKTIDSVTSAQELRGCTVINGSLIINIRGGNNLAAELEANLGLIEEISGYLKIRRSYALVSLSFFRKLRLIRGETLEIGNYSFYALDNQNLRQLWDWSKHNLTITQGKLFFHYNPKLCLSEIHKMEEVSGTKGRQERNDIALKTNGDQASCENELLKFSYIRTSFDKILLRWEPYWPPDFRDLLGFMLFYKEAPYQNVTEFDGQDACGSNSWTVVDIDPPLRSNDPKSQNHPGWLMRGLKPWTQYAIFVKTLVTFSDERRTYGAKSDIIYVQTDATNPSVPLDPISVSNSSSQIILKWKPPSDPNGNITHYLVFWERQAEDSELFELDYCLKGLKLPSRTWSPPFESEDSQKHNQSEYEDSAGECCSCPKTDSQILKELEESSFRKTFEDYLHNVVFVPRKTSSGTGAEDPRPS
Sequence of Insulin receptor (P06213 763-1382 limits assumed): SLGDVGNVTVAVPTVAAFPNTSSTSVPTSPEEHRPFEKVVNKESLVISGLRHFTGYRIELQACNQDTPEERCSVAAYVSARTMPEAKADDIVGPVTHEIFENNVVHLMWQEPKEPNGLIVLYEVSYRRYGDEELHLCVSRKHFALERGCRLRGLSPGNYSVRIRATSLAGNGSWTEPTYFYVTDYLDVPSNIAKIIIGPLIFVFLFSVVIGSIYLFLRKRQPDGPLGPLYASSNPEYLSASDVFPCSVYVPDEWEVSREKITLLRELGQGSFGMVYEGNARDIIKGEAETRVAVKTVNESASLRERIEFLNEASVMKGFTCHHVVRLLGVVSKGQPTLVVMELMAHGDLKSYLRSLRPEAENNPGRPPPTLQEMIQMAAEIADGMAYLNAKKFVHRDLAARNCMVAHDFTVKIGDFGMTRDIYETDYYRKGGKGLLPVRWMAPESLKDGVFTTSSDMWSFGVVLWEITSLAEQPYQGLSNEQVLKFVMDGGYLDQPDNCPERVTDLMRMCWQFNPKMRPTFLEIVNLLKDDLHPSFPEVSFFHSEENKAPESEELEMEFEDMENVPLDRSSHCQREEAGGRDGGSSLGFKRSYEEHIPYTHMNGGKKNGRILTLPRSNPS
Sequence of Serine/threonine-protein kinase Nek6 (Q9HC98 whole entry): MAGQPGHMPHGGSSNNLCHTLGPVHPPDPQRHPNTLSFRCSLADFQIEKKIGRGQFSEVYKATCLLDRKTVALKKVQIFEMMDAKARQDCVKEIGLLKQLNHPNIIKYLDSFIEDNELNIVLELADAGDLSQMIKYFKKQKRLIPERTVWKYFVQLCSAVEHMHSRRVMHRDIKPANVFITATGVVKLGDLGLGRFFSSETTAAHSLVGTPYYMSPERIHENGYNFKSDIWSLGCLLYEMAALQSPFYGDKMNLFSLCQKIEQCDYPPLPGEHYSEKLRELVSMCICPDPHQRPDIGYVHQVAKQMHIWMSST
Sequence of Serine/threonine-protein kinase Chk1 (O14757 whole entry): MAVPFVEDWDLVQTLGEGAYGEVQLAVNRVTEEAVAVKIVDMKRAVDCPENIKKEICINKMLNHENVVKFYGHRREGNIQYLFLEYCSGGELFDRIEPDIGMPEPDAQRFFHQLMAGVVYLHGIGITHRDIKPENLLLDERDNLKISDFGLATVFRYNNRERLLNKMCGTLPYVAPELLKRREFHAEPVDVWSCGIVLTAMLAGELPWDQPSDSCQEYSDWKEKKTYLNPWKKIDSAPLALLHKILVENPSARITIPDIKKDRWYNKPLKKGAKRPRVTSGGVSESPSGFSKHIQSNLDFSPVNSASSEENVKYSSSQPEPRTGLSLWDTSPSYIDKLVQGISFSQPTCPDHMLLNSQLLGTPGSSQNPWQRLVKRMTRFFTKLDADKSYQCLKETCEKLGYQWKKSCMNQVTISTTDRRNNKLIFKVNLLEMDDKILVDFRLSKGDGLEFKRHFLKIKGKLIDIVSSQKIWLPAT
Sequence of Mitogen-activated protein kinase 11 (Q15759 whole entry): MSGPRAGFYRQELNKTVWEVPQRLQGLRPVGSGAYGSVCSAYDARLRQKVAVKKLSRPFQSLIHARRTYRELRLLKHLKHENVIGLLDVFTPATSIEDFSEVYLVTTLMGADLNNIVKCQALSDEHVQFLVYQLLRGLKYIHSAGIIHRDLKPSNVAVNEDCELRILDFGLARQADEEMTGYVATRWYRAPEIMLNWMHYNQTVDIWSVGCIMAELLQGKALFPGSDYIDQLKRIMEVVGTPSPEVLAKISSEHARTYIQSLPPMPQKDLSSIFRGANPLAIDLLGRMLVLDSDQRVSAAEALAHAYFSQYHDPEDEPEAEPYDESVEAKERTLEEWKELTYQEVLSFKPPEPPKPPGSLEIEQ
Sequence of Tyrosine-protein kinase ZAP-70 (P43403 whole entry): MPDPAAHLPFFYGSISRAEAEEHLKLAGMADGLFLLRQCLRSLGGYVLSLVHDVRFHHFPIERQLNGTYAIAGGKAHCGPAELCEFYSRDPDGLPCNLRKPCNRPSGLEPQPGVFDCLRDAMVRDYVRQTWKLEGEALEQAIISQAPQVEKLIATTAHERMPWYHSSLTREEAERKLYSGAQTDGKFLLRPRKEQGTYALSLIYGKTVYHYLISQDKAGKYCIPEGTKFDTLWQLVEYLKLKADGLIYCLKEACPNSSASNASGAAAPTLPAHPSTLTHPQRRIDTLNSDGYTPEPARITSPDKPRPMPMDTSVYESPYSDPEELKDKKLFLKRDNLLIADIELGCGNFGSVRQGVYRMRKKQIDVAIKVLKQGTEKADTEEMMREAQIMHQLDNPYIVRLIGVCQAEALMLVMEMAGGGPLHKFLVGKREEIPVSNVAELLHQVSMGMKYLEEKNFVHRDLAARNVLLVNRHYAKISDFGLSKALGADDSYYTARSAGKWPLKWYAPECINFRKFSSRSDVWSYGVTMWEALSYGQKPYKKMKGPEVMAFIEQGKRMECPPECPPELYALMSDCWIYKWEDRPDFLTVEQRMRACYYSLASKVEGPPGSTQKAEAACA
Sequence of Protein kinase C beta type (P05771 whole entry): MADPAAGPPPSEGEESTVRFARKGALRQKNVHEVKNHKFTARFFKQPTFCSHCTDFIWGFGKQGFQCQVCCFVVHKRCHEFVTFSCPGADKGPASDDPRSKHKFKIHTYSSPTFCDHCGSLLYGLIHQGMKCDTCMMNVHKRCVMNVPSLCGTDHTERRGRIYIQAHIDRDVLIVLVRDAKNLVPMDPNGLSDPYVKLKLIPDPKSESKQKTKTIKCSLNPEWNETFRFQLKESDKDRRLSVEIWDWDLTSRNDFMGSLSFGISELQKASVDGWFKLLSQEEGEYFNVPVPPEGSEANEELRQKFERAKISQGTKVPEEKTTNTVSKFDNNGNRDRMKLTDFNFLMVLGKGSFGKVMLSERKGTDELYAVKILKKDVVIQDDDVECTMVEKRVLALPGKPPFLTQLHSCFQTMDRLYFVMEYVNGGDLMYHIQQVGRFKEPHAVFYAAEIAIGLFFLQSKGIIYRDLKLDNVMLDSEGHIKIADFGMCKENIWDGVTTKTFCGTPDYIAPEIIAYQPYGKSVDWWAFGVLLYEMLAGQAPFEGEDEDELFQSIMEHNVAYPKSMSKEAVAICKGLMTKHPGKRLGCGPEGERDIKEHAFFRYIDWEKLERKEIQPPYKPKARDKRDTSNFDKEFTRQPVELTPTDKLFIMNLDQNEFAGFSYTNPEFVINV
Sequence of Cell division cycle 7-related protein kinase (O00311 whole entry): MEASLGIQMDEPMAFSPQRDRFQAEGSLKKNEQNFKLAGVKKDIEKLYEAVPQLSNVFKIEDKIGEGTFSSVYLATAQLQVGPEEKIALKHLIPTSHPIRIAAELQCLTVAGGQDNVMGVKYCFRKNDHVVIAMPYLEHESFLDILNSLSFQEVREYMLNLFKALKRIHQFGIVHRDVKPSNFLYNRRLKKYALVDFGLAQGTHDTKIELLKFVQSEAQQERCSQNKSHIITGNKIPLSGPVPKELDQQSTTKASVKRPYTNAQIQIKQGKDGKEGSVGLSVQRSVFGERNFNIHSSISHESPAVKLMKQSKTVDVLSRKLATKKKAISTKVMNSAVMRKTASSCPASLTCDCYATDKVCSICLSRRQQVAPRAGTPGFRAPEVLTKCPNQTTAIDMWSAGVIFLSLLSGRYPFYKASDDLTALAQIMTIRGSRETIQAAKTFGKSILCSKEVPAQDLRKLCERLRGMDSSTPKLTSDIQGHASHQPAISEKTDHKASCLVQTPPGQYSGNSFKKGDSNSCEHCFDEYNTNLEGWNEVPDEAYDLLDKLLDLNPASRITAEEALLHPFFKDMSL
Sequence of Mitogen-activated protein kinase 14 (Q16539 whole entry): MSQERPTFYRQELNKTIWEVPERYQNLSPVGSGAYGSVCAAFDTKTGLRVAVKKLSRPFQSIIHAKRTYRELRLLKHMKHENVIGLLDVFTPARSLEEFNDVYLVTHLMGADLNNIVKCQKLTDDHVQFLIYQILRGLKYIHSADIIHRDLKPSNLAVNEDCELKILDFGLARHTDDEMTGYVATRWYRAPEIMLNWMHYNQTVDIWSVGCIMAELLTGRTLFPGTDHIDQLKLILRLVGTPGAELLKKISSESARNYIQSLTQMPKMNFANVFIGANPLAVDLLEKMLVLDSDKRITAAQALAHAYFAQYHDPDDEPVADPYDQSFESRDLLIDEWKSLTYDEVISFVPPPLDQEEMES

SMILES: CNC(=O)c1nn(C)c2c1C(C)(C)Cc1cnc(Nc3ccc(N4CCN(C)CC4)cc3)nc1-2
- Activity [1]: Active
- Activity [2]: Active
- Activity [3]: Active
- Activity [4]: Active

SMILES: CNC(=O)c1nn(C)c2c1C(C)(C)Cc1cnc(Nc3ccc(N4CCN(C)CC4)cc3)nc1-2.Cl
- solubility [5]: 10000 µg/mL
- Activity (Cytochrome P450 3A4): 85%
- half-life [6]: 2.6 h
- clearance [7]: 31.2 mL/min/kg
- Vd [8]: 4.82 L/kg
- half-life [9]: 2.9 h
- AUC [10]: 8.29 µM·h
- bioavailability [11]: 85%
- Activity (Mus musculus): 36%
- Cmax [12]: 2350 nM

SMILES: CNC(=O)c1nn(C)c2c1C(C)(C)Cc1cnc(Nc3ccc(N4CCN(C)CC4)cc3)nc1-2 [MILCICLIB]
- solubility [13]: 191 µM (≈ 88 µg/mL)
- IC50 [14]: 0.398 µM
- Activity (A2780 [15]): 49%
- Activity (A2780 [16]): 68%
- Activity (A2780 [17]): 40%
- Activity (A2780 [18]): 75%
- Activity (A2780 [19]): 53%
- Activity (A2780 [20]): 76%
- Activity (A2780 [21]): 91%
- IC50 [22]: 0.579 µM
- IC50 [23]: 0.668 µM
- IC50 [24]: 0.92 µM
- IC50 [25]: 1.06 µM
- IC50 [26]: 1.17 µM
- IC50 [27]: 1.21 µM
- IC50 [28]: 1.93 µM
- IC50 [29]: 2.87 µM
- IC50 (Aurora kinase B): 4.17 µM
- IC50 [30]: > 10 µM
- IC50 [31]: > 10 µM
- IC50 [32]: > 10 µM
- IC50 [33]: > 10 µM
- IC50 [34]: > 10 µM
- IC50 [35]: > 10 µM
- IC50 [36]: > 10 µM
- IC50 [37]: > 10 µM
- IC50 [38]: > 10 µM
- IC50 (Insulin receptor): > 10 µM
- IC50 [39]: > 10 µM
- IC50 [40]: > 10 µM
- IC50 [41]: > 10 µM
- IC50 [42]: > 10 µM
- IC50 [43]: > 10 µM
- IC50 [44]: > 10 µM
- IC50 [45]: > 10 µM
- IC50 [46]: > 10 µM
- IC50 [47]: > 10 µM
- IC50 [48]: > 10 µM
- IC50 [49]: > 10 µM
- IC50 [50]: > 10 µM
- IC50 (Aurora kinase A): 1.05 µM
- IC50 (A2780 [51]): 0.2 µM
